From PubChem
MrgX1 allo act: allosterically activates human MrgX1 receptor signaling; Q96LB2; hit rate 0.63% among 310,000; MrgX1-HEK293, Fluo-4 calcium flux, FDSS; active compounds read high; B-score at 10 µM;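 active = plate-corrected calcium response at least 3 library SD above typical, normal starting fluorescence, not activating the receptor alone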;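 also: compound read alongside a low EC10 to EC30 dose of BAM8-22 agonist; peak minus trough fluorescence over baseline measured at the second addition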
MrgX1 antagonist: human MrgX1 receptor antagonism, primary screen. Q96LB2. MRGX1-HEK293 calcium flux, Fluo-4, BAM8-22 antagonism; active compounds read low. B-score at 10 µM. hit rate 1.3% among 310,000. AID 588676;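 active = calcium-response B-score plate-corrected more than 3 library SD below zero, starting fluorescence within 5 deviations, no agonist response on first addition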;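 also: peak minus trough fluorescence over baseline after final BAM8-22 challenge near maximal dose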
MrgX1 ag: agonists of human MrgX1 receptor; AID 588627; B-score at 10 µM; hit rate 0.44% among 310,000; MrgX1-HEK293 cells, Fluo-4 calcium fluorescence, agonist mode; active compounds read high; Q96LB2;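 active = calcium response B-score plate-corrected fluorescence ratio at least 3 library SD, with starting fluorescence B-score inside 5 SD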
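times = overnight plating, then 30 min 37 °C plus 30 min room-temperature dye loading | assay system = stable human MrgX1 HEK293 cell line | input = fifteen thousand cells per well | signal = kinetic calcium dye fluorescence, Fluo-4 NW | dosing = compound delivered in addition one of three | read-out = B-scored fluorescence response ratio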
RGS4 block: human RGS4 inhibition. AID 463165. P49798. hit rate 0.45% among 310,000. B-score at 10 µM. HEK293 M3R/RGS4 inducible, Fluo-4 calcium flux; active compounds read high; triggered by carbachol at its EC20;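 active = B-score, a plate-corrected calcium signal, over three deviations above library mean, with baseline fluorescence within five deviations of library mean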;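 also: RGS4 expression induced by doxycycline in cells with stable M3 receptor; B-score is computed from the integrated fluorescence ratio over baseline after carbachol; higher B-score means a larger calcium signal and so more RGS4 inhibition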
Cl transport mod: KCC2 (human) Cl- transport modulation; KCC2 cells, thallium flux FluoZin-2 fluorescence; B-score of Tl+ flux slope (higher = more flux/activation; lower = inhibition) at 10 µM; AID 1456; Q9H2X9; hit rate 2.2% among 190,000;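 active = thallium flux slope and its plate-corrected score both differing from the plate sample mean at a set confidence after two filtering rounds, in either direction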;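 also: slope of fluorescence scaled to starting intensity during 10 to 20 s after thallium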
Target sequence (Q9H2X9 whole entry, looked up): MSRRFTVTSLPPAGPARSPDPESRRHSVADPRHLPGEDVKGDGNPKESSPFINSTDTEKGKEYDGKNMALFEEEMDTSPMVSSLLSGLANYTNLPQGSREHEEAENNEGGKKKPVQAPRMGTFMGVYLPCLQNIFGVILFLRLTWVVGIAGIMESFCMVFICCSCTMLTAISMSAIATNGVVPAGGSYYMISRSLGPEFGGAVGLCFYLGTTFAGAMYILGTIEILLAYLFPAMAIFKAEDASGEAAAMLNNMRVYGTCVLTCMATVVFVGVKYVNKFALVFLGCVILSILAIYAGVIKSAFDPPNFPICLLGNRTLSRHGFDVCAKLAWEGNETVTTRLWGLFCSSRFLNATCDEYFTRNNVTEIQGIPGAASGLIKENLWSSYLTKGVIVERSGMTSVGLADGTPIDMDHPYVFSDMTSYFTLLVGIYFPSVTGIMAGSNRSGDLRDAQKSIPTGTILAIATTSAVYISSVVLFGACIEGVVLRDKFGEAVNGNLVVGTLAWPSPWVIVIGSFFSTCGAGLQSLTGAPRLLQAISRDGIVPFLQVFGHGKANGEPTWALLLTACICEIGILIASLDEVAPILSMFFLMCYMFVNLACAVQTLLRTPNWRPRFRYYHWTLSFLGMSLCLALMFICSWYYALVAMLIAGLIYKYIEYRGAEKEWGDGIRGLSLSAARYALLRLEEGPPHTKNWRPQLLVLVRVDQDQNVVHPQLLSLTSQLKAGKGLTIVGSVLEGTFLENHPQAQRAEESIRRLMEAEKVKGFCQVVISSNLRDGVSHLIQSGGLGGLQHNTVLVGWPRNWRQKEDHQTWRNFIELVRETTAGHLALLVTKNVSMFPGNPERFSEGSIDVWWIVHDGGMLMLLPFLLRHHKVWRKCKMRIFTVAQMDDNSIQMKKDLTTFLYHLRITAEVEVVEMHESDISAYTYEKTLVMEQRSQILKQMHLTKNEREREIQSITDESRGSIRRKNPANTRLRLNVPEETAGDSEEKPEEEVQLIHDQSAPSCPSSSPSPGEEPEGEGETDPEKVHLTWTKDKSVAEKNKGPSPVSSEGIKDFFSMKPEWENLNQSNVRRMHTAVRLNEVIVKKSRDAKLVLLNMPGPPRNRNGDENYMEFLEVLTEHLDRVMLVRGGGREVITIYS
RGS4 pot: RGS4 potentiation or activation; HEK293 M3R/inducible RGS4, carbachol calcium flux Fluo4; active compounds read low; B-score at 10 µM; hit rate 0.92% among 310,000; AID 463111;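 active = B-score of the integrated calcium signal more than 4 SD below the library mean, with starting fluorescence not abnormally high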;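 also: negative B-score means reduced calcium response which marks RGS4 activation or potentiation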
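Material: Inducible-RGS4 HEK293 cells carrying M3 receptor; also added: carbachol at ECmax as muscarinic agonist stimulus; incubation: compound preincubation 20 min at room temperature before agonist; signal: Fluo4-AM (2 µM) calcium-flux fluorescence, kinetic read; measure: integrated calcium ratio converted to B score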
Each line names hits and unclear results; the compound was inactive in the other large screens. This is a sample that favours compounds with a hit; in the whole collection about 4.7% have one here.

COC(=O)c1ccccc1CON1C(=O)C(C)(C)N(OCc2ccccc2C(=O)OC)C(=O)C1(C)C	MrgX1 antagonist -8.07
COc1ccc(Cl)cc1C(=O)n1cnc2ccccc21	none (no result: Cl transport mod)
CCOC(=O)C(=O)NNc1ccc(C)cc1	MrgX1 antagonist -9.02
COc1cccc(CN(CC(=O)NC2CCCC2)C(=O)c2csnn2)c1	none (no result: Cl transport mod)
CCN(CC)CCn1c(SCC(=O)Nc2cccc(OC)c2)nc2c(sc3ccccc32)c1=O	none
CCCc1cc(C(=O)Nc2ccc(OC)cc2[N+](=O)[O-])cs1	none (no result: MrgX1 allo act, MrgX1 antagonist, MrgX1 ag, Cl transport mod)
O=C(Cn1c(-c2ccccc2)c[n+]2ccsc12)c1ccc(Br)cc1	RGS4 pot -8.1
CCOC(CCn1c(SCC(=O)NC2CCCC2)nc2ccccc2c1=O)OCC	none (no result: Cl transport mod)
CCCN(CCC)CCNC(=O)C1(O)c2ccccc2NC(=O)N1c1cccc(OC)c1 (centres undefined)	none (no result: Cl transport mod)
COc1ccccc1CCC(=O)OCC(=O)Nc1cccc(S(=O)(=O)N2CCCCC2)c1	MrgX1 antagonist -4.74 (no result: Cl transport mod)
CC(=O)Nc1ccc(NC(=O)CSc2ncc(C(=O)Nc3ccc(Cl)cc3)c(=O)n2C)cc1	none (no result: Cl transport mod)
COc1ccccc1N1C(=O)CC(Nc2ccc(N3CCOCC3)cc2)C1=O (centres undefined)	none
O=C(Cn1nc(C(F)(F)F)cc1C1CC1)NCc1ccccc1F	none
O=C(NCc1ccco1)c1ccc(F)c(S(=O)(=O)N2CCCCC2)c1	none
CN(C)c1ccc(C(=O)N=c2sccn2C)cc1[N+](=O)[O-]	none (no result: Cl transport mod)
CC(=O)CSc1ccc(-c2nc3cc(C)c(C)cc3[nH]2)cn1	none
O=C(CCNc1ccc(F)c(Cl)c1)c1ccco1	none (no result: Cl transport mod)
Cc1cccc(CSc2nc3c(c(-c4cccs4)c2C#N)CN(C)CC3)c1	MrgX1 allo act 8.74
COc1ccc(-c2csc(N3CCN(C(=O)c4ccco4)CC3)n2)cc1	none (no result: Cl transport mod)
COc1ccc(Cl)cc1-n1c(C)cc(C=O)c1C	MrgX1 allo act 7.77
FC(F)(F)c1cccc(NC(=S)Nc2ccc(Cl)cc2Cl)c1	Cl transport mod 4.5
Nc1ccc(-c2nc3ccccc3o2)cc1	none (no result: Cl transport mod)
COc1ccc(CNCC(=O)Nc2cccc(S(N)(=O)=O)c2)cc1	none
CC(C)CC(=O)N1CCN(S(C)(=O)=O)CC1	Cl transport mod 6.37
CC1Cc2ccccc2N1C(=S)NC(=O)c1ccc(Cl)cc1Cl (centres undefined)	Cl transport mod 50.8
Clc1ccc(OCc2nnc(SCc3nnc(-c4ccccc4)o3)o2)c(Cl)c1	RGS4 pot -9.7 (no result: Cl transport mod)
Cc1n[nH]c(C)c1S(=O)(=O)N1CCN(c2ccccn2)CC1	none (no result: Cl transport mod)
CCc1sc(N2C(=O)C3C4CCC(C4=C(C)C)C3C2=O)nc1-c1ccccc1 (centres undefined)	RGS4 pot -7.46
Cc1ccc(C(=O)Nc2cc(C)nn2CCC#N)cc1	none (no result: Cl transport mod)
Oc1c(N=NC(=S)Nc2ccccc2F)c2ccccc2n1Cc1ccccc1Cl	none
COc1cc(C2CC(=O)N(CC(=O)NCC3CCCO3)c3ccccc3S2)cc(OC)c1OC (centres undefined)	none
COc1cc(NC(=O)COC(=O)CO/N=C(\C)c2ccc3c(c2)OCO3)cc(OC)c1OC	none (no result: Cl transport mod)
Cc1ccc(C(=O)N/C(=C/c2ccc(-c3ccc([N+](=O)[O-])cc3)o2)C(=O)NCCCN(C)C)cc1	MrgX1 ag 45.5 (no result: Cl transport mod)
O=C(Nc1cccc(C(F)(F)F)c1)c1ccc2nc(-c3ccco3)c(-c3ccco3)nc2c1	MrgX1 antagonist -5.6 (no result: Cl transport mod)
Cc1ccc2c(c1)N(C)/C(=C/c1cccc[n+]1CCO)S2	RGS4 pot -7.3 (no result: Cl transport mod)
CC1CCCC(NC(=S)NC(=O)c2ccccc2Br)C1C (centres undefined)	Cl transport mod 23
O=C(NCCCN1CCCC1=O)Nc1ccc(Br)cc1Cl	none (no result: Cl transport mod)
CCOP(=O)(c1ccc(N(C)C)cc1)C(O)c1cc(OC)c(OC)c(OC)c1 (centres undefined)	MrgX1 antagonist -4.83
O=C1CSC(=Nc2ccccc2[N+](=O)[O-])N1	MrgX1 antagonist -4.64
Cc1cc(C)c2c(c1)C(=O)/C(=C/c1ccc(C(=O)O)cc1)CC2	MrgX1 allo act 16.4 (no result: Cl transport mod)
COc1ccc(CN2CCC(CO)(Cc3ccccc3C(F)(F)F)CC2)c(F)c1	RGS4 pot -7.1
Cc1ccc(-n2nc3c(=O)n(CCCC(=O)NCCc4ccccc4C)nc(C)c3c2C)cc1	none (no result: Cl transport mod)
